This is an account of results in ChEMBL document CHEMBL1127066, “Discovery and structure-activity relationship of a series of 1-carba-1-dethiacephems exhibiting activity against methicillin-resistant Staphylococcus aureus” (J Med Chem, 1993).

In brackets after ≈: the same amount, converted by molar mass.

Series [1] relates to Staphylococcus aureus. Description: In vitro antimicrobial activity against Staphylococcus aureus X1.1 strain. Format: functional.
Series [2] has as its system Staphylococcus aureus. Nature of the series: In vitro antimicrobial activity against Staphylococcus aureus X400 strain. Type of series: functional.
For series [3], the system named is Pseudomonas aeruginosa. Nature of the series: In vitro antimicrobial activity against Pseudomonas X239 strain. Format: functional.
For series [4], the system named is Pseudomonas aeruginosa. Description: Antimicrobial activity against Pseudomonas PS18 strain. Format: functional.
A further series concerns Escherichia coli. Description: In vitro evaluation of antimicrobial activity against Escherichia coli EC14 strain. Type of series: functional.
A further series relates to Haemophilus influenzae. Description: In vitro antimicrobial activity against Haemophilus influenzae C.L. strain. Type of series: functional.
The subject of series [5] is Staphylococcus epidermidis. Description: In vitro antimicrobial activity against Staphylococcus epidermidis 270 strain. Format: functional.
The species named for series [6] is Rattus norvegicus. Nature of the series: (§1) In vitro plasma protein binding was evaluated using Sprauge-Dawley rat at 20 ug/mL. Format: ADME. In short, it runs like this:
(§2)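 Binding was measured by ultrafiltration (Centrifree micropartition) in pooled plasma (ICR mouse, Sprague–Dawley rat, rhesus monkey or human) at a drug concentration of 20 μg/mL.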

Series [7] deals with Staphylococcus aureus. Description: In vitro antimicrobial activity against Staphylococcus aureus S13E strain. Format: functional.
For series [8], the system named is Staphylococcus epidermidis. Nature of the series: In vitro antimicrobial activity against Staphylococcus epidermidis 222 strain. Format: functional.
A further series deals with Enterobacter cloacae. Nature of the series: In vitro evaluation of antimicrobial activity against Enterobacter cloacae EB5 strain. Format: functional.
In a further series the test system is Streptococcus pneumoniae. Description: In vitro antimicrobial activity against Streptococcus pneumoniae PARK strain. Format: functional.
Another series relates to Klebsiella. Description: In vitro antimicrobial activity against Klebsiella X26 strain. Format: functional.
In series [9] the test system is Staphylococcus aureus. Nature of the series: Minimum inhibitory concentration against methicillin-resistant Staphylococcus aureus 430 (MRSA) in vitro using trypticase soy broth (TSB) with 4% NaCl. Format: functional.
Series [10] in a line: Tested against penicillin binding protein 2a (PBP2a) enzyme.
The test system of series [11] is Staphylococcus aureus. Description: Minimum inhibitory concentration against homoresistant strain of Staphylococcus aureus 447 in the absence of NaCl. Type of series: functional.
Series [12] is filed under the species Homo sapiens. Nature of the series: (§3) In vitro plasma protein binding was evaluated by using Human plasma at 20 ug/mL. Format: ADME. An outline of the steps: as §2
Series [13] has as its system Staphylococcus aureus. Nature of the series: Minimum inhibitory concentration against heteroresistant strain of Staphylococcus aureus 430 in the absence of NaCl. Type of series: functional.
Series [14] deals with Staphylococcus aureus. Description: Minimum inhibitory concentration against sensitive strain of Staphylococcus aureus 446 in 4% of NaCl. Format: functional.
Series [15] deals with Staphylococcus aureus. Nature of the series: Minimum inhibitory concentration against homoresistant strain of Staphylococcus aureus 447 in 4% of NaCl. Type of series: functional.
For another series, the species on record is Mus musculus. Nature of the series: In vitro plasma protein binding was evaluated using ICR mouse at 20 ug/mL. Type of series: ADME. In short, it runs like this: as §2
Series [16] relates to Staphylococcus aureus. Description: Minimum inhibitory concentration against sensitive strain of Staphylococcus aureus 446 in the absence of NaCl. Type of series: functional.
The subject of series [17] is Staphylococcus aureus. Description: Minimum inhibitory concentration against methicillin-resistant Staphylococcus aureus 430 (MRSA) in vitro using trypticase soy broth (TSB). Format: functional.
The test system of series [18] is Staphylococcus aureus. Description: Minimum inhibitory concentration against heteroresistant strain of Staphylococcus aureus 430 in 4% of NaCl. Type of series: functional.
Series [19] is filed under the species Rattus norvegicus. The description is as §1. Type of series: functional. In short, it runs like this: as §2
Series [20] is filed under the species Homo sapiens. Described as §3. Format: functional. An outline of the steps: as §2

Take `CO/N=C(\C(=O)N[C@@H]1C(=O)N2C(C(=O)O)=C(COC(C)=O)CS[C@H]12)c1csc(N)n1` [CEFOTAXIME]: the MIC was determined as 2 µg/mL (≈ 4.39 µM) with Staphylococcus aureus [1]; 64 µg/mL (≈ 141 µM) with Staphylococcus aureus [2]; 8 µg/mL (≈ 17.6 µM) in the series on Pseudomonas aeruginosa [3]; 16 µg/mL (≈ 35.1 µM) against Pseudomonas aeruginosa [4]; 0.03 µg/mL (≈ 0.0659 µM) in the series on Escherichia coli; 0.015 µg/mL (≈ 0.0329 µM) with Haemophilus influenzae. Also, the MIC is 8 µg/mL (≈ 17.6 µM) in [5]; 8 µg/mL (≈ 17.6 µM) against Staphylococcus aureus [7]; 2 µg/mL (≈ 4.39 µM) in series [8]; 0.25 µg/mL (≈ 0.549 µM) against Enterobacter cloacae; 0.015 µg/mL (≈ 0.0329 µM) in the series with Streptococcus pneumoniae; below 0.008 µg/mL against Klebsiella. Besides, the Bound in the series listed under Rattus norvegicus [6] came out at 88.5%.

For `Nc1nc(/C(=N\OCCF)C(=O)N[C@@H]2C(=O)N3C(C(=O)[O-])=C(Sc4nc5ccc([N+](=O)[O-])cc5s4)CC[C@H]23)cs1.[Na+]`, the MIC was 0.06 µg/mL against Staphylococcus aureus [1]; 2 µg/mL in the series with Staphylococcus aureus [2]; 1 µg/mL against Staphylococcus aureus [9]; 1.9 µg/mL in the series with Staphylococcus aureus [11]; above 128 µg/mL against Pseudomonas aeruginosa [3]; 64 µg/mL in the series with Pseudomonas aeruginosa [4]. Moreover, the MIC in the series on Escherichia coli stood at 0.25 µg/mL; in the series with Staphylococcus aureus [13] it was 1 µg/mL; against Haemophilus influenzae, 0.03 µg/mL; in the series with Staphylococcus aureus [14], 0.25 µg/mL; in series [5] it was 0.5 µg/mL; in the series on Staphylococcus aureus [15], 1.9 µg/mL. The MIC against Staphylococcus aureus [7] was 2 µg/mL; with Staphylococcus aureus [16] it was 0.25 µg/mL; in series [8] it was 0.5 µg/mL; with Staphylococcus aureus [17] it was 0.5 µg/mL; in the series with Staphylococcus aureus [18], 1 µg/mL; with Enterobacter cloacae, 1 µg/mL. In addition, the MIC with Streptococcus pneumoniae was below 0.008 µg/mL; in the series on Klebsiella, 0.06 µg/mL. The compound also registered an IC50 in [10] of 0.85 µg/mL. The results for the Bound in the series listed under Homo sapiens [12], in the series listed under Rattus norvegicus [6] and in the series listed under Mus musculus were above 99.2%, 98.3% and 96.9%, respectively.

For the compound `Nc1nc(/C(=N\OCCF)C(=O)N[C@@H]2C(=O)N3C(C(=O)[O-])=C(Sc4snc5ccccc45)CC[C@H]23)cs1.[Na+]`, the MIC in the series on Staphylococcus aureus [1] came to 0.125 µg/mL; in the series with Staphylococcus aureus [2], 64 µg/mL; with Pseudomonas aeruginosa [3] it was 32 µg/mL; in the series with Pseudomonas aeruginosa [4], 16 µg/mL; against Escherichia coli, 0.25 µg/mL; against Haemophilus influenzae, 0.03 µg/mL. Besides, the MIC was 2 µg/mL in [5]; 32 µg/mL with Staphylococcus aureus [7]; 0.5 µg/mL in series [8]; 0.5 µg/mL with Enterobacter cloacae; below 0.008 µg/mL in the series on Streptococcus pneumoniae; 0.03 µg/mL in the series on Klebsiella.

For `Nc1nc(/C(=N\OCCF)C(=O)N[C@@H]2C(=O)N3C(C(=O)[O-])=C(Sc4nc(-c5ccncc5)cs4)CC[C@H]23)cs1.[Na+]`, the MIC was 0.125 µg/mL against Staphylococcus aureus [1]; 32 µg/mL with Staphylococcus aureus [2]; above 128 µg/mL in the series on Pseudomonas aeruginosa [3]; above 128 µg/mL in the series with Pseudomonas aeruginosa [4]; 0.25 µg/mL against Escherichia coli; 0.03 µg/mL in the series on Haemophilus influenzae. The MIC is 2 µg/mL in series [5]; 8 µg/mL in the series on Staphylococcus aureus [7]; 0.5 µg/mL in series [8]; 2 µg/mL with Enterobacter cloacae; below 0.008 µg/mL in the series with Streptococcus pneumoniae; 0.03 µg/mL with Klebsiella.

As for `CO/N=C(\C(=O)N[C@@H]1C(=O)N2C(C(=O)O)=C(CSc3nc(=O)c(O)nn3C)CS[C@H]12)c1csc(N)n1` [CEFTRIAXONE], the Bound in the series listed under Rattus norvegicus [19] is listed as 88.5%; in the series filed under Homo sapiens [20], 94%.

By IC50 is commonly meant the concentration that gives 50% inhibition.
